Reference: ChEMBL document CHEMBL1138070, “Inhibitors of HCV NS5B polymerase: synthesis and structure-activity relationships of N-alkyl-4-hydroxyquinolon-3-yl-benzothiadiazine sulfamides” (Bioorg Med Chem Lett, 2006)

Assays:
[1] = molecular target: T1, RNA-directed RNA polymerase (Hepacivirus hominis, UniProt O39930); assay: Inhibition of HCV 1a NS5B RNA polymerase
Hepatitis C virus [2] = assay: Inhibition of HCV 1b replication in presence of 5% fetal calf serum; format: functional, organism-based, Hepatitis C virus subtype 1b
How it was run: (§1)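 Genotype 1b HCV replicon cell culture assay. The medium held 5% fetal calf serum […] and 40% human serum […]. EC50 is the mean of at least two independent determinations, standard deviation ±10%.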

[3] = molecular target: T1, RNA-directed RNA polymerase; assay: Inhibition of HCV 1b NS5B RNA polymerase; set-up: species or system Hepatitis C virus subtype 1b
Hepatitis C virus [4] = assay: Inhibition of HCV 1b replication in presence of 40% human serum; format: functional, organism-based, Hepatitis C virus subtype 1b; how it was run: as §1

T1 sequence (O39930 whole entry): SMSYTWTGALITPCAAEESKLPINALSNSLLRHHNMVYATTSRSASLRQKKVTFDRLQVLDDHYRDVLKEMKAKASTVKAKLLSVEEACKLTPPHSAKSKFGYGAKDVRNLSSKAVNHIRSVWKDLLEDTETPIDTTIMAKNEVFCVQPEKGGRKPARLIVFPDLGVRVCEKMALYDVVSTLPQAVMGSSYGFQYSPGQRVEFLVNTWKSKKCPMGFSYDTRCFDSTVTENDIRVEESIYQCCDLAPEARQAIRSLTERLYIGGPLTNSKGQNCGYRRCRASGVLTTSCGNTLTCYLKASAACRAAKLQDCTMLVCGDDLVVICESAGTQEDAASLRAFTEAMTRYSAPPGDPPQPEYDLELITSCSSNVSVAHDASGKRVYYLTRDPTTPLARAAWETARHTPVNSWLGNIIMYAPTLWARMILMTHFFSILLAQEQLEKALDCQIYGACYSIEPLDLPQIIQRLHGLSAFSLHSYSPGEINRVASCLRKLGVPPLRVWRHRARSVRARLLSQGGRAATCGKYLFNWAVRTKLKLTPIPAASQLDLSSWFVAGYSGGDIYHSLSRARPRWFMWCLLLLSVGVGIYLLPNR

Row | IC50 [1] | Structure (SMILES) | further results
1 | 132 nM | CCOC(=O)c1cccc(NS(=O)(=O)Nc2ccc3c(c2)S(=O)(=O)NC(c2c(O)c4cccnc4n(CCC(C)C)c2=O)=N3)c1 | –
2 | 43 nM | CNC(=O)c1ccc(NS(=O)(=O)Nc2ccc3c(c2)S(=O)(=O)N=C(c2c(O)c4cccnc4n(CCC(C)C)c2=O)N3)cc1 | –
3 | 20 nM | CC(C)CCn1c(=O)c(C2=Nc3ccc(NS(=O)(=O)NCCC(N)=O)cc3S(=O)(=O)N2)c(O)c2cccnc21 | –
4 | 61 nM | CCOC(=O)COC(=O)NS(=O)(=O)Nc1ccc2c(c1)S(=O)(=O)NC(c1c(O)c3cccnc3n(CCC(C)C)c1=O)=N2 | –
5 | 50 nM | CC(C)CCn1c(=O)c(C2=Nc3ccc(NS(=O)(=O)NC(=O)OCC(=O)O)cc3S(=O)(=O)N2)c(O)c2cccnc21 | –
6 | 21 nM | CC(C)CCn1c(=O)c(C2=Nc3ccc(NS(=O)(=O)NC(=O)OCCN)cc3S(=O)(=O)N2)c(O)c2cccnc21 | –
7 | 129 nM | COC(=O)c1ccccc1NS(=O)(=O)Nc1ccc2c(c1)S(=O)(=O)NC(c1c(O)c3cccnc3n(CCC(C)C)c1=O)=N2 | –
8 | 115 nM | CC(C)CCn1c(=O)c(C2=Nc3ccc(NS(=O)(=O)Nc4cccc(C(=O)O)c4)cc3S(=O)(=O)N2)c(O)c2cccnc21 | –
9 | 96 nM | CC(C)CCn1c(=O)c(C2=Nc3ccc(NS(=O)(=O)NC(=O)OCCOCc4ccccc4)cc3S(=O)(=O)N2)c(O)c2cccnc21 | –
10 | 58 nM | CC(C)CCn1c(=O)c(C2=Nc3ccc(NS(=O)(=O)NC(=O)OCc4ccccc4)cc3S(=O)(=O)N2)c(O)c2cccnc21 | –
11 | 18 nM | CC(C)CCn1c(=O)c(C2=Nc3ccc(NS(=O)(=O)NCCc4ccccc4)cc3S(=O)(=O)N2)c(O)c2cccnc21 | EC50 (Hepatitis C virus [2]): 1270 nM; IC50 [3]: 37 nM
12 | 2.4 nM | CC(C)CCn1c(=O)c(C2=NS(=O)(=O)c3cc(NS(C)(=O)=O)ccc3N2)c(O)c2cccnc21 | IC50 [3]: 6 nM
13 | 5.5 nM | CC(C)CCn1c(=O)c(C2=NS(=O)(=O)c3cc(NS(=O)(=O)NCc4ccccc4)ccc3N2)c(O)c2cccnc21 | EC50 (Hepatitis C virus [2]): 398 nM; IC50 [3]: 44 nM
14 | 88 nM | C=CCOC(=O)NS(=O)(=O)Nc1ccc2c(c1)S(=O)(=O)N=C(c1c(O)c3cccnc3n(CCC(C)C)c1=O)N2 | –
15 | 43 nM | CC(C)CCn1c(=O)c(C2=NS(=O)(=O)c3cc(NS(=O)(=O)Nc4cccc(C(N)=O)c4)ccc3N2)c(O)c2cccnc21 | –
16 | 63 nM | COC(=O)NS(=O)(=O)Nc1ccc2c(c1)S(=O)(=O)N=C(c1c(O)c3cccnc3n(CCC(C)C)c1=O)N2 | –
17 | 87 nM | COCCOC(=O)NS(=O)(=O)Nc1ccc2c(c1)S(=O)(=O)NC(c1c(O)c3cccnc3n(CCC(C)C)c1=O)=N2 | –
18 | 121 nM | CC(C)CCn1c(=O)c(C2=NS(=O)(=O)c3cc(NS(=O)(=O)N(C)C(=O)OCc4ccccc4)ccc3N2)c(O)c2cccnc21 | –
19 | 72 nM | C#CCOC(=O)NS(=O)(=O)Nc1ccc2c(c1)S(=O)(=O)N=C(c1c(O)c3cccnc3n(CCC(C)C)c1=O)N2 | –
20 | 43 nM | CC(C)CCn1c(=O)c(C2=NS(=O)(=O)c3cc(NS(=O)(=O)Nc4cccc(C(=O)NCC(N)=O)c4)ccc3N2)c(O)c2cccnc21 | –

Row | IC50 [1] | Structure (SMILES) | further results
21 | 67 nM | CC(C)CCn1c(=O)c(C2=Nc3ccc(NS(=O)(=O)NC4CCCCC4)cc3S(=O)(=O)N2)c(O)c2cccnc21 | –
22 | 5.2 nM | NS(=O)(=O)Nc1ccc2c(c1)S(=O)(=O)NC(c1c(O)c3ccccc3n(NC3CCC3)c1=O)=N2 | EC50 (Hepatitis C virus [2]): 3 nM; IC50 [3]: 0.4 nM; EC50 (Hepatitis C virus [4]): 81 nM
23 | 18 nM | CC(C)CCn1c(=O)c(C2=Nc3ccc(NS(=O)(=O)Nc4ccc(C(N)=O)cc4)cc3S(=O)(=O)N2)c(O)c2cccnc21 | –
24 | 32 nM | CC(C)CCn1c(=O)c(C2=Nc3ccc(NS(=O)(=O)NC4CCNCC4)cc3S(=O)(=O)N2)c(O)c2cccnc21 | –
25 | 9 nM | CC(C)CCn1c(=O)c(C2=NS(=O)(=O)c3cc(NS(N)(=O)=O)ccc3N2)c(O)c2cccnc21 | EC50 (Hepatitis C virus [2]): 17 nM; IC50 [3]: 2.8 nM
26 | 41 nM | CC(C)CCn1c(=O)c(C2=Nc3ccc(NS(=O)(=O)Nc4ccccc4)cc3S(=O)(=O)N2)c(O)c2cccnc21 | –
27 | 15 nM | COc1cccc(CNS(=O)(=O)Nc2ccc3c(c2)S(=O)(=O)NC(c2c(O)c4cccnc4n(CCC(C)C)c2=O)=N3)c1 | –
28 | 107 nM | CC(C)CCn1c(=O)c(C2=Nc3ccc(NS(=O)(=O)NCCO)cc3S(=O)(=O)N2)c(O)c2cccnc21 | –
29 | 48 nM | COC(=O)c1ccc(NS(=O)(=O)Nc2ccc3c(c2)S(=O)(=O)N=C(c2c(O)c4cccnc4n(CCC(C)C)c2=O)N3)cc1 | –
30 | 57 nM | COc1ccccc1CNS(=O)(=O)Nc1ccc2c(c1)S(=O)(=O)NC(c1c(O)c3cccnc3n(CCC(C)C)c1=O)=N2 | –
31 | 189 nM | CC(C)CCn1c(=O)c(C2=Nc3ccc(NS(=O)(=O)NC(=O)OCCCl)cc3S(=O)(=O)N2)c(O)c2cccnc21 | –
32 | 10 nM | CC(C)CCn1c(=O)c(C2=Nc3ccc(NS(=O)(=O)NCCN)cc3S(=O)(=O)N2)c(O)c2cccnc21 | –
33 | 13 nM | CC(C)CCn1c(=O)c(C2=Nc3ccc(NS(=O)(=O)NCc4cccc([N+](=O)[O-])c4)cc3S(=O)(=O)N2)c(O)c2cccnc21 | –
34 | 10 nM | COc1ccc(CNS(=O)(=O)Nc2ccc3c(c2)S(=O)(=O)N=C(c2c(O)c4cccnc4n(CCC(C)C)c2=O)N3)cc1 | –
35 | 14 nM | CNS(=O)(=O)Nc1ccc2c(c1)S(=O)(=O)NC(c1c(O)c3cccnc3n(CCC(C)C)c1=O)=N2 | –
36 | 20 nM | CC(C)CCn1c(=O)c(C2=NS(=O)(=O)c3cc(NS(=O)(=O)Nc4ccc(C(=O)O)cc4)ccc3N2)c(O)c2cccnc21 | –
37 | 35 nM | CC(C)CCn1c(=O)c(C2=Nc3ccc(NS(=O)(=O)NC(=O)OCCC#N)cc3S(=O)(=O)N2)c(O)c2cccnc21 | EC50 (Hepatitis C virus [2]): 98 nM; IC50 [3]: 6.7 nM
38 | 27 nM | CC(C)CCn1c(=O)c(C2=Nc3ccc(NS(=O)(=O)NN4CCCC4)cc3S(=O)(=O)N2)c(O)c2cccnc21 | –
39 | 8.7 nM | CNS(=O)(=O)Nc1ccc2c(c1)S(=O)(=O)NC(c1c(O)c3ccccc3n(NC3CCC3)c1=O)=N2 | EC50 (Hepatitis C virus [2]): 11 nM; EC50 (Hepatitis C virus [4]): 420 nM
40 | 39 nM | CC(C)CCn1c(=O)c(C2=Nc3ccc(NS(=O)(=O)NC4CCCC4)cc3S(=O)(=O)N2)c(O)c2cccnc21 | –
